Reference: ChEMBL document CHEMBL3407388, “Synthesis, anticancer activity and molecular docking studies on a series of heterocyclic trans-cyanocombretastatin analogues as antitubulin agents” (2015)

Legend:
Format in all cases: functional
[1] = tested on: NCI-H460; assay: Cytotoxicity against human NCI-H460 cells assessed as growth inhibition after 48 hrs by SRB assay; conditions: NCI-H460, 48 h
In short: (§1)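 NCI 60-cell panel; compounds passing a single-dose screen (10−5 M, 48 h) were tested at five 10-fold dilutions (10−4 to 10−8 M) with 48 h drug exposure. GI50 is the molar concentration giving 50% reduction in net cell growth relative to cell numbers on day 0.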

[2] = tested on: SK-MEL-5; assay: Cytotoxicity against human SK-MEL-5 cells assessed as growth inhibition after 48 hrs by SRB assay; conditions: SK-MEL-5, 48 h; in short: as §1
[3] = tested on: MCF7; assay: Cytotoxicity against human MCF7 cells assessed as growth inhibition after 48 hrs by SRB assay; conditions: MCF7, 48 h; in short: as §1
[4] = Cytotoxicity against human OVCAR3 cells assessed as growth inhibition after 48 hrs by SRB assay; conditions: OVCAR-3, 48 h; in short: as §1
[5] = tested on: COLO 205; assay: Cytotoxicity against human COLO205 cells assessed as growth inhibition after 48 hrs by SRB assay; conditions: COLO 205, 48 h; in short: as §1
[6] = tested on: RPMI-8226; assay: Cytotoxicity against human RPMI8226 cells assessed as growth inhibition after 48 hrs by SRB assay; conditions: RPMI-8226, 48 h; in short: as §1
[7] = tested on: SNB-19; assay: Cytotoxicity against human SNB19 cells assessed as growth inhibition after 48 hrs by SRB assay; conditions: SNB-19, 48 h; in short: as §1
[8] = Cytotoxicity against human PC3 cells assessed as growth inhibition after 48 hrs by SRB assay; conditions: PC-3, 48 h; in short: as §1
[9] = tested on: RXF 393; assay: Cytotoxicity against human RXF393 cells assessed as growth inhibition after 48 hrs by SRB assay; conditions: RXF 393, 48 h; in short: as §1
[10] = tested on: IGROV-1; assay: Cytotoxicity against human IGROV1 cells assessed as growth inhibition after 48 hrs by SRB assay; conditions: IGROV-1, 48 h; in short: as §1
[11] = tested on: HL-60(TB); assay: Cytotoxicity against human HL-60(TB) cells assessed as growth inhibition after 48 hrs by SRB assay; conditions: HL-60, 48 h
In short: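 NCI 60-cell panel, leukemia subpanel. Five-dose screen at 10-fold dilutions from 10−4 to 10−8 M with 48 h drug exposure. GI50 is the molar concentration giving 50% reduction in net cell growth compared with cell numbers on day 0.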

[12] = tested on: SF-539; assay: Cytotoxicity against human SF539 cells assessed as growth inhibition after 48 hrs by SRB assay; conditions: SF-539, 48 h; in short: as §1
[13] = Cytotoxicity against human UO31 cells assessed as growth inhibition after 48 hrs by SRB assay; conditions: UO-31, 48 h
[14] = tested on: SF-295; assay: Cytotoxicity against human SF295 cells assessed as growth inhibition after 48 hrs by SRB assay; conditions: SF-295, 48 h; in short: as §1
[15] = tested on: MOLT-4; assay: Cytotoxicity against human MOLT4 cells assessed as growth inhibition after 48 hrs by SRB assay; conditions: MOLT-4, 48 h; in short: as §1
[16] = Cytotoxicity against human OVCAR8 cells assessed as growth inhibition after 48 hrs by SRB assay; conditions: OVCAR-8, 48 h; in short: as §1
[17] = tested on: TK-10; assay: Cytotoxicity against human TK10 cells assessed as growth inhibition after 48 hrs by SRB assay; conditions: TK-10, 48 h
[18] = tested on: NCI-H23; assay: Cytotoxicity against human NCI-H23 cells assessed as growth inhibition after 48 hrs by SRB assay; conditions: NCI-H23, 48 h; in short: as §1
[19] = tested on: MDA-MB-435; assay: Cytotoxicity against human MDA-MB-435 cells assessed as growth inhibition after 48 hrs by SRB assay; conditions: MDA-MB-435, 48 h; in short: as §1
[20] = tested on: SN12C; assay: Cytotoxicity against human SN12C cells assessed as growth inhibition after 48 hrs by SRB assay; in short: as §1
[21] = tested on: M14; assay: Cytotoxicity against human M14 cells assessed as growth inhibition after 48 hrs by SRB assay; conditions: M14, 48 h; in short: as §1
[22] = Cytotoxicity against human UACC62 cells assessed as growth inhibition after 48 hrs by SRB assay; conditions: UACC-62, 48 h
[23] = tested on: U-251; assay: Cytotoxicity against human U251 cells assessed as growth inhibition after 48 hrs by SRB assay; conditions: U-251, 48 h
[24] = tested on: HT-29; assay: Cytotoxicity against human HT-29 cells assessed as growth inhibition after 48 hrs by SRB assay; conditions: HT-29, 48 h; in short: as §1
[25] = tested on: LOX IMVI; assay: Cytotoxicity against human LOXIMVI cells assessed as growth inhibition after 48 hrs by SRB assay; in short: as §1
[26] = tested on: K562; assay: Cytotoxicity against human K562 cells assessed as growth inhibition after 48 hrs by SRB assay; conditions: K562, 48 h; in short: as §1
[27] = tested on: CAKI-1; assay: Cytotoxicity against human Caki1 cells assessed as growth inhibition after 48 hrs by SRB assay; conditions: CAKI-1, 48 h; in short: as §1
[28] = tested on: KM12; assay: Cytotoxicity against human KM12 cells assessed as growth inhibition after 48 hrs by SRB assay; conditions: KM12, 48 h; in short: as §1
[29] = tested on: DU-145; assay: Cytotoxicity against human DU145 cells assessed as growth inhibition after 48 hrs by SRB assay; conditions: DU-145, 48 h; in short: as §1
[30] = Cytotoxicity against human HCT15 cells assessed as growth inhibition after 48 hrs by SRB assay; conditions: HCT-15, 48 h; in short: as §1
[31] = Cytotoxicity against human NCI-ADR-RES cells assessed as growth inhibition after 48 hrs by SRB assay; in short: as §1
[32] = tested on: BT-549; assay: Cytotoxicity against human BT549 cells assessed as growth inhibition after 48 hrs by SRB assay; conditions: BT-549, 48 h; in short: as §1
[33] = tested on: SK-OV-3; assay: Cytotoxicity against human SKOV3 cells assessed as growth inhibition after 48 hrs by SRB assay; conditions: SK-OV-3, 48 h; in short: as §1
[34] = tested on: A498; assay: Cytotoxicity against human A498 cells assessed as growth inhibition after 48 hrs by SRB assay; conditions: A498, 48 h; in short: as §1
[35] = tested on: HCC 2998; assay: Cytotoxicity against human HCC2998 cells assessed as growth inhibition after 48 hrs by SRB assay; conditions: HCC 2998, 48 h; in short: as §1
[36] = Cytotoxicity against human OVCAR4 cells assessed as growth inhibition after 48 hrs by SRB assay; conditions: OVCAR-4, 48 h; in short: as §1
[37] = tested on: NCI-H226; assay: Cytotoxicity against human NCI-H226 cells assessed as growth inhibition after 48 hrs by SRB assay; conditions: NCI-H226, 48 h; in short: as §1
[38] = tested on: 786-0; assay: Cytotoxicity against human 786-0 cells assessed as growth inhibition after 48 hrs by SRB assay; conditions: 786-0, 48 h; in short: as §1
[39] = tested on: MDA-MB-231; assay: Cytotoxicity against human MDA-MB-231 cells assessed as growth inhibition after 48 hrs by SRB assay; conditions: MDA-MB-231, 48 h; in short: as §1
[40] = Cytotoxicity against human OVCAR5 cells assessed as growth inhibition after 48 hrs by SRB assay; conditions: OVCAR-5, 48 h; in short: as §1
[41] = Cytotoxicity against human Hs578T cells assessed as growth inhibition after 48 hrs by SRB assay; conditions: Hs-578T; in short: as §1
[42] = tested on: SW-620; assay: Cytotoxicity against human SW620 cells assessed as growth inhibition after 48 hrs by SRB assay; conditions: SW-620, 48 h
[43] = tested on: SF-268; assay: Cytotoxicity against human SF268 cells assessed as growth inhibition after 48 hrs by SRB assay; conditions: SF-268, 48 h; in short: as §1

With `COc1cc(/C(C#N)=C/c2c[nH]c3ccccc23)cc(OC)c1OC` the GI50 [1] was 41 nM, the GI50 [2] was 42 nM and the GI50 [3] was 34 nM. It also gave a GI50 [4] of 33 nM, a GI50 [5] of 474 nM and a GI50 [6] of 231 nM. For the same compound, the GI50 [7] was 76 nM, the GI50 [8] was 54 nM and the GI50 [9] was 36 nM. It also gave a GI50 [10] of 417 nM, a GI50 [11] of 48 nM and a GI50 [12] of 99 nM. For the same compound, the GI50 [13] was 1410 nM, the GI50 [14] was 42 nM and the GI50 [15] was 131 nM. The GI50 [16] was 121 nM, the GI50 [17] was 11100 nM and the GI50 [18] was 133 nM. For the same compound, the GI50 [19] was 24 nM, the GI50 [20] was 699 nM and the GI50 [21] was 53 nM. The GI50 [22] was 48 nM, the GI50 [23] was 50 nM and the GI50 [24] was 38 nM. For the same compound, the GI50 [25] was 75 nM, the GI50 [26] was 40 nM and the GI50 [27] was 58 nM. It also gave a GI50 [28] of 43 nM, a GI50 [29] of 132 nM and a GI50 [30] of 51 nM. It also gave a GI50 [31] of 39 nM, a GI50 [32] of 1940 nM and a GI50 [33] of 51 nM. For the same compound, the GI50 [34] was 35 nM, the GI50 [35] was 107 nM and the GI50 [36] was 338 nM. It also gave a GI50 [37] of 194 nM, a GI50 [38] of 90 nM and a GI50 [39] of 245 nM. For the same compound, the GI50 [40] was 10600 nM, the GI50 [41] was 131 nM and the GI50 [42] was 47 nM. For the same compound, the GI50 [43] was 2540 nM.
Compound `COc1cc(OC)cc(/C(C#N)=C/c2nc3ccccc3s2)c1` has a GI50 [1] of 2860 nM, a GI50 [2] of 1370 nM and a GI50 [3] of 399 nM. For the same compound, the GI50 [4] was 285 nM, the GI50 [5] was 574 nM and the GI50 [6] was 2290 nM. The GI50 [7] was > 10000 nM, the GI50 [8] was 2740 nM and the GI50 [9] was 551 nM. It also gave a GI50 [10] of 706 nM, a GI50 [11] of 345 nM and a GI50 [12] of 1680 nM. The GI50 [13] was 679 nM, the GI50 [14] was 2460 nM and the GI50 [15] was 3380 nM. For the same compound, the GI50 [16] was 3130 nM, the GI50 [17] was 2780 nM and the GI50 [18] was 2840 nM. The GI50 [19] was 199 nM, the GI50 [20] was 4680 nM and the GI50 [21] was 1210 nM. For the same compound, the GI50 [22] was 755 nM, the GI50 [23] was 1910 nM and the GI50 [24] was 438 nM. It also gave a GI50 [25] of 1840 nM, a GI50 [26] of 333 nM and a GI50 [27] of 482 nM. For the same compound, the GI50 [28] was 2010 nM, the GI50 [29] was 1070 nM and the GI50 [30] was 414 nM. It also gave a GI50 [31] of 1470 nM, a GI50 [32] of 3450 nM and a GI50 [33] of 1790 nM. For the same compound, the GI50 [34] was 417 nM, the GI50 [35] was 8390 nM and the GI50 [36] was > 10000 nM. For the same compound, the GI50 [37] was 4110 nM, the GI50 [38] was 2440 nM and the GI50 [39] was 6740 nM. The GI50 [40] was 4850 nM, the GI50 [41] was 2010 nM and the GI50 [42] was 343 nM. For the same compound, the GI50 [43] was 3090 nM.
For `COc1ccc(/C(C#N)=C/c2cc3ccccc3[nH]2)cc1OC`, the GI50 [1] was 53 nM, the GI50 [2] was 142 nM and the GI50 [3] was 289 nM. The GI50 [4] was 34 nM, the GI50 [5] was 232 nM and the GI50 [6] was 151 nM. For the same compound, the GI50 [7] was 189 nM, the GI50 [8] was 62 nM and the GI50 [9] was 151 nM. For the same compound, the GI50 [10] was 482 nM, the GI50 [11] was 34 nM and the GI50 [12] was 47 nM. The GI50 [13] was 71 nM, the GI50 [14] was 36 nM and the GI50 [15] was 84 nM. For the same compound, the GI50 [16] was 326 nM, the GI50 [17] was 5560 nM and the GI50 [18] was 236 nM. For the same compound, the GI50 [19] was 21 nM, the GI50 [20] was 779 nM and the GI50 [21] was 39 nM. It also gave a GI50 [22] of 38 nM, a GI50 [23] of 75 nM and a GI50 [24] of 48 nM. It also gave a GI50 [25] of 64 nM, a GI50 [26] of 39 nM and a GI50 [27] of 103 nM. The GI50 [28] was 76 nM, the GI50 [29] was 206 nM and the GI50 [30] was 48 nM. It also gave a GI50 [31] of 40 nM, a GI50 [32] of 97.8 nM and a GI50 [33] of 394 nM. The GI50 [34] was 40 nM, the GI50 [35] was 366 nM and the GI50 [36] was 735 nM. The GI50 [37] was 399 nM, the GI50 [38] was 602 nM and the GI50 [39] was 291 nM. The GI50 [40] was 471 nM, the GI50 [41] was 133 nM and the GI50 [42] was 42 nM. It also gave a GI50 [43] of 1480 nM.
